{"source": "ChEMBL document CHEMBL3763093", "about": "“The molecular structure of thio-ether fatty acids influences PPAR-dependent regulation of lipid metabolism” (Bioorg Med Chem, 2016)", "key": {"[1]": {"assay": "Effect on fatty acid composition in human myotubes assessed as change in intracellular SFA level at 30 uM after 96 hrs relative to DMSO control", "format": "functional", "in_short": "(§1)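 Differentiated human myotubes (7 days) treated 96 h with 10 or 30 μM compound or DMSO 0.1% (two controls). Cells washed, harvested, lipids extracted and methylated (methanol, sulfuric acid, 90 °C, 1 h); FA methyl esters quantified by GC with C21:0 internal standard, peaks confirmed by standards and GC/MS; values as mol % of intracellular fatty acids.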"}, "[2]": {"assay": "Effect on fatty acid composition in human myotubes assessed as intracellular dTTA level at 10 uM after 96 hrs", "format": "functional", "in_short": "as §1"}, "[3]": {"molecular_target": "T1, Peroxisome proliferator-activated receptor (Homo sapiens) (UniProt P37231+Q07869+Q03181)", "assay": "Agonist activity at PPAR in human myotubes assessed as CD36 mRNA expression at 30 uM after 96 hrs by qPCR analysis relative to control", "in_short": "(§2)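 Myotubes from satellite cells of abdominal muscle biopsies of healthy donors, differentiated 7 days, then exposed 96 h to test lipids (30 μM) vs DMSO 0.1%. Total RNA isolated (RIN ≥7), reverse transcribed, real-time PCR with gene-specific primers; expression expressed relative to DMSO control.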"}, "Homo sapiens [4]": {"species": "Homo sapiens", "assay": "Effect on intracellular [14C]oleic acid uptake in human myotubes at 10 to 30 uM preincubated for 96 hrs followed by substrate addition incubated for 4 hrs by liquid scintillation analysis", "format": "functional, cell-based", "in_short": "(§3)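 Myotubes differentiated 7 days were pretreated 96 h with 10 or 30 μM compound, 10 nM GW501516 or DMSO 0.1%, then given [1-14C]oleic acid (0.5 μCi/mL, 100 μM) in DPBS with HEPES 10 mM and L-carnitine 1 mM, 4 h at 37 °C. Trapped CO2 and cell-associated label counted by scintillation; uptake = CO2 + CA; Bradford protein; % of DMSO basal; n = 8–15.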"}, "[5]": {"assay": "Effect on fatty acid composition in human myotubes assessed as intracellular dTTA level at 30 uM after 96 hrs", "format": "functional", "in_short": "as §1"}, "[6]": {"molecular_target": "T1, Peroxisome proliferator-activated receptor (Homo sapiens)", "assay": "Agonist activity at PPAR in human myotubes assessed as FABP3 mRNA expression at 30 uM after 96 hrs by qPCR analysis relative to control", "in_short": "as §2"}, "Homo sapiens [7]": {"species": "Homo sapiens", "assay": "Induction of fatty acid oxidation in human myotubes using [14C]oleic acid as substrate preincubated for 96 hrs followed by substrate addition incubated for 4 hrs by liquid scintillation analysis", "format": "functional", "in_short": "as §3"}, "[8]": {"assay": "Induction of fatty acid oxidation in human myotubes using [14C]oleic acid as substrate at 30 uM preincubated for 96 hrs followed by substrate addition incubated for 4 hrs by liquid scintillation analysis relative to control", "format": "functional", "in_short": "as §3"}, "[9]": {"assay": "Effect on fatty acid composition in human myotubes assessed as intracellular SFA level at 30 uM after 96 hrs (Rvb= 36.16%)", "format": "functional", "in_short": "as §1"}, "[10]": {"assay": "Effect on fatty acid composition in human myotubes assessed as change in intracellular MUFA level at 30 uM after 96 hrs relative to DMSO control", "format": "functional", "in_short": "as §1"}, "[11]": {"assay": "Effect on fatty acid composition in human myotubes assessed as intracellular PUFA n-9 level at 30 uM after 96 hrs (Rvb= 1.78%)", "format": "functional", "in_short": "as §1"}, "[12]": {"assay": "Effect on fatty acid composition in human myotubes assessed as intracellular PUFA n-3 level at 10 uM after 96 hrs (Rvb= 7.47%)", "format": "functional", "in_short": "as §1"}, "[13]": {"assay": "Effect on fatty acid composition in human myotubes assessed as change in intracellular SFA level at 10 uM after 96 hrs relative to DMSO control", "format": "functional", "in_short": "as §1"}, "[14]": {"assay": "Effect on fatty acid composition in human myotubes assessed as intracellular TTA level at 30 uM after 96 hrs", "format": "functional", "in_short": "as §1"}, "[15]": {"assay": "Effect on fatty acid composition in human myotubes assessed as intracellular SFA level at 10 uM after 96 hrs (Rvb= 36.16%)", "format": "functional", "in_short": "as §1"}, "[16]": {"assay": "Effect on protein level in human myotubes at 10 to 30 uM", "format": "ADME"}, "[17]": {"assay": "Effect on total fatty acid level in human myotubes assessed as per mg of protein at 10 to 30 uM", "format": "ADME"}, "[18]": {"assay": "Effect on fatty acid composition in human myotubes assessed as intracellular PUFA n-3 level at 30 uM after 96 hrs (Rvb= […])", "format": "functional", "in_short": "as §1"}, "[19]": {"assay": "Effect on fatty acid composition in human myotubes assessed as intracellular PUFA n-6 level at 10 uM after 96 hrs (Rvb= 13.41%)", "format": "functional", "in_short": "as §1"}, "[20]": {"molecular_target": "T1, Peroxisome proliferator-activated receptor (Homo sapiens)", "assay": "Agonist activity at PPAR in human myotubes assessed as CPT1A mRNA expression at 30 uM after 96 hrs by qPCR analysis relative to control", "in_short": "as §2"}, "[21]": {"assay": "Effect on fatty acid composition in human myotubes assessed as intracellular MUFA level at 10 uM after 96 hrs (Rvb= 41.04%)", "format": "functional", "in_short": "as §1"}, "[22]": {"assay": "Effect on fatty acid composition in human myotubes assessed as intracellular PUFA n-6 level at 30 uM after 96 hrs (Rvb= 13.41%)", "format": "functional", "in_short": "as §1"}, "[23]": {"assay": "Effect on fatty acid composition in human myotubes assessed as intracellular PUFA n-9 level at 10 uM after 96 hrs (Rvb= 1.78%)", "format": "functional", "in_short": "as §1"}, "[24]": {"molecular_target": "T1, Peroxisome proliferator-activated receptor (Homo sapiens)", "assay": "Agonist activity at PPAR in human myotubes assessed as ANGPTL4 mRNA expression at 30 uM after 96 hrs by qPCR analysis relative to control", "in_short": "as §2"}, "[25]": {"assay": "Effect on fatty acid composition in human myotubes assessed as change in intracellular MUFA level at 10 uM after 96 hrs relative to DMSO control", "format": "functional", "in_short": "as §1"}, "[26]": {"assay": "Effect on fatty acid composition in human myotubes assessed as intracellular TTA level at 10 uM after 96 hrs", "format": "functional", "in_short": "as §1"}, "[27]": {"assay": "Effect on fatty acid composition in human myotubes assessed as intracellular MUFA level at 30 uM after 96 hrs (Rvb= 41.04%)", "format": "functional", "in_short": "as §1"}}, "note": "Calls of active or inactive are those of the source. The calls are words filed in the database; no cut-off is given here."}
{"smiles": "CCCCCCCCCCCCCCSCC(=O)O", "note": "[TETRADECYLTHIOACETIC ACID]", "values": [{"measurement": "Activity", "setting": "[1]", "value": -49.4, "unit": "%"}, {"measurement": "Activity", "setting": "[2]", "value": 1.11, "unit": "mol%"}, {"measurement": "Activity", "setting": "[3]", "value": "Active"}, {"measurement": "Activity", "setting": "Homo sapiens [4]", "value": "inactive"}, {"measurement": "Activity", "setting": "[5]", "value": 1.28, "unit": "mol%"}, {"measurement": "Activity", "setting": "[6]", "value": "Active"}, {"measurement": "Activity", "setting": "Homo sapiens [7]", "value": "Dose-dependent effect"}, {"measurement": "fold change (FC)", "setting": "[8]", "value": 3}, {"measurement": "Activity", "setting": "[9]", "value": 18.25, "unit": "mol%"}, {"measurement": "Activity", "setting": "[10]", "value": -30.8, "unit": "%"}, {"measurement": "Activity", "setting": "[11]", "value": 1.73, "unit": "mol%"}, {"measurement": "Activity", "setting": "[12]", "value": 7.86, "unit": "mol%"}, {"measurement": "Activity", "setting": "[13]", "value": -27.2, "unit": "%"}, {"measurement": "Activity", "setting": "[14]", "value": 31.81, "unit": "mol%"}, {"measurement": "Activity", "setting": "[15]", "value": 26.24, "unit": "mol%"}, {"measurement": "Activity", "setting": "[16]", "value": "Non-toxic"}, {"measurement": "Activity", "setting": "[17]", "value": "Non-toxic"}, {"measurement": "Activity", "setting": "[18]", "value": 6.62, "unit": "mol%"}, {"measurement": "Activity", "setting": "[19]", "value": 14.34, "unit": "mol%"}, {"measurement": "fold change (FC)", "setting": "[20]", "value": 5}, {"measurement": "Activity", "setting": "[21]", "value": 35.09, "unit": "mol%"}, {"measurement": "Activity", "setting": "[22]", "value": 11.78, "unit": "mol%"}, {"measurement": "Activity", "setting": "[23]", "value": 2.2, "unit": "mol%"}, {"measurement": "fold change (FC)", "setting": "[24]", "value": "< 20"}, {"measurement": "Activity", "setting": "[25]", "value": -14.6, "unit": "%"}, {"measurement": "Activity", "setting": "[26]", "value": 13.02, "unit": "mol%"}, {"measurement": "Activity", "setting": "[27]", "value": 28.44, "unit": "mol%"}]}
